A short description of data set [1]: Peak plasma drug level after intraduodenal administration at a dose 10 mg/kg from systemic circulation in salt-depleted cynomolgus monkeys using HPLC assay. The format is ADME, organism-based, Macaca fascicularis. On the set-up: dose 10 mg/kg, route intraduodenal. The settings on record: cynomolgus monkey, read-out: Activity. Put shortly:
(§1)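 Salt-depleted cynomolgus monkeys, anesthetized, n = 4; 10 mg/kg intraduodenal in ethanol/HCl (110 mol %) diluted with aqueous hydroxypropyl methylcellulose (25% ethanol final, 10 mg/mL). 5-h experiment, systemic and portal sampling. Plasma (0.40 mL) mixed with 10% Na2CO3, extracted with ethyl acetate, assayed by HPLC; recoveries 75-85%. AUC as ng h/mL; mean ± SEM.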

A short description of data set [2]: Plasma level by the renin inhibition assay from samples taken at 30 minutes from portal circulation by administering 10 mg/kg intraduodenally to the rat.
Data set [3] in a line: Plasma level by the renin inhibition assay from samples taken at 30 minutes from systemic circulation by administering 10 mg/kg intraduodenally to the rat.
Data set [4] is described as follows: Partition coefficient (logD7.4). Conditions: octanol/water, pH 7.4.
A short description of data set [5]: Plasma level by the renin inhibition assay from samples taken at 10 minutes from portal circulation by administering 10 mg/kg intraduodenally to the rat.
The nature of data set [6]: Integrated area under the plasma drug level-time curve after intraduodenal administration at a dose 10 mg/kg from portal circulation in salt-depleted cynomolgus monkeys using HPLC assay. On the set-up: dose 10 mg/kg, route intraduodenal. Conditions: cynomolgus monkey. The format is ADME, organism-based, Macaca fascicularis. The method, boiled down:
as §1

The nature of data set [7]: Integrated area under the plasma drug level-time curve after intraduodenal administration at a dose 10 mg/kg from systemic circulation in salt-depleted cynomolgus monkeys using HPLC assay. The format is ADME, organism-based, Macaca fascicularis. On the set-up: dose 10 mg/kg, route intraduodenal. Conditions: cynomolgus monkey. Put shortly:
as §1

The nature of data set [8]: Peak plasma drug level after intraduodenal administration at a dose 10 mg/kg from portal circulation in salt-depleted cynomolgus monkeys using HPLC assay. The format is ADME, organism-based, Macaca fascicularis. On the set-up: dose 10 mg/kg, route intraduodenal. Conditions: cynomolgus monkey, read-out: Activity. The method, boiled down: as §1
Data set [9] is described as follows: Plasma level by the renin inhibition assay from samples taken at 10 minutes from systemic circulation by administering 10 mg/kg intraduodenally to the rat.

By logD is commonly meant lipophilicity at a set pH, counting ionised and neutral species. The term AUC denotes concentration integrated over time. Take `CCN1C[C@@H]([C@H](O)[C@H](CC2CCCCC2)NC(=O)[C@H](Cc2cscn2)NC(=O)[C@@H](CC(=O)N2CCOCC2)Cc2ccccc2)OC1=O`: the Cmax in [1] is 0.36 µg/mL; in data set [8] it was 3.2 µg/mL. Further, the concentration at 0.5 h came out at 1.1 µg/mL in data set [2] and 0.3 µg/mL in [3]. This molecule gave a logD in data set [4] of 2.83. In addition, the concentration at 10 min in data set [5] was 1.9 µg/mL; in data set [9], 0.32 µg/mL. In addition, the AUC in data set [6] was determined as 3.8 µg·h/mL; in [7], 0.77 µg·h/mL.

Source of the values: ChEMBL document CHEMBL1126594, “Studies directed toward the design of orally active renin inhibitors. 1. Some factors influencing the absorption of small peptides” (J Med Chem, 1993).
